The target in data set [1] is T1, SRPK1 (Homo sapiens, UniProt Q96SB4). Description: Steady-state kinetic phosphorylation assay, SRPK1. The data set is classed as biochemical. The gist of the method:
(§1)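 His6-tagged kinase (full length, N-terminal deletion, or SID deletion with RRQ linker) from E. coli BL21(DE3), Ni-purified; refolded His6-SRSF1 substrate. Reaction: 50 mM MOPS pH 7.4, 10 mM Mg2+, 1 mg/mL BSA, 23 °C, started with 100 μM 32P-ATP (600-1000 cpm/pmol). Quenched in SDS loading buffer; bands excised and counted. Initial velocities vs total SRSF1 or ATP fit to Michaelis-Menten; kcat = Vmax/total enzyme.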

The subject of data set [2] is SRPK1(ΔN). Description: Steady-state kinetic phosphorylation assay, SRPK1. As to conditions: for Km: substrate SRSF1, pH 7.4, 23° C. The data set is classed as biochemical. The gist of the method:
as §1

In data set [3] the test system is SRPK1(ΔS). Briefly: Steady-state kinetic phosphorylation assay, SRPK1. It counts as biochemical. The settings on record: for Km: substrate SRSF1, pH 7.4, 23° C. The gist of the method:
as §1

The target of data set [4] is T1, SRPK1. Description: Fluorescent Arg-Ser peptide binding, SRPK1. As to conditions: for fluorescence emission change: addition of SRPK1 (25, 50, 75 nM) to 10 nM peptide.
Data set [5] has as its system SRPK1(ΔN). Description: Fluorescent Arg-Ser peptide binding, SRPK1. As to conditions: removal of the N-terminus; both peptides.
The target in data set [6] is T1, SRPK1. It counts as biochemical. As to conditions: steady-state kinetic studies; data not shown.
Data set [7] deals with SRPK1 (SR-specific protein kinase 1), full-length wild type (UniProt Q96SB4). Description: kinetic competition assay.
Data set [8] concerns the target SRPK1(ΔN), SRPK1 lacking the full-length N-terminus. Description: kinetic competition assay.
Data set [9] concerns the target SRPK1(ΔS), SRPK1 lacking the spacer insert domain (SID). Description: kinetic competition assay.
The subject of data set [10] is SRPK1(ΔN). Description: Competition assay. The data set is classed as biochemical. As to conditions: removal of the N-terminus; wt-SRSF1.
Target sequence in this assay (Q96SB4 76-655 limits assumed, stated change not applied): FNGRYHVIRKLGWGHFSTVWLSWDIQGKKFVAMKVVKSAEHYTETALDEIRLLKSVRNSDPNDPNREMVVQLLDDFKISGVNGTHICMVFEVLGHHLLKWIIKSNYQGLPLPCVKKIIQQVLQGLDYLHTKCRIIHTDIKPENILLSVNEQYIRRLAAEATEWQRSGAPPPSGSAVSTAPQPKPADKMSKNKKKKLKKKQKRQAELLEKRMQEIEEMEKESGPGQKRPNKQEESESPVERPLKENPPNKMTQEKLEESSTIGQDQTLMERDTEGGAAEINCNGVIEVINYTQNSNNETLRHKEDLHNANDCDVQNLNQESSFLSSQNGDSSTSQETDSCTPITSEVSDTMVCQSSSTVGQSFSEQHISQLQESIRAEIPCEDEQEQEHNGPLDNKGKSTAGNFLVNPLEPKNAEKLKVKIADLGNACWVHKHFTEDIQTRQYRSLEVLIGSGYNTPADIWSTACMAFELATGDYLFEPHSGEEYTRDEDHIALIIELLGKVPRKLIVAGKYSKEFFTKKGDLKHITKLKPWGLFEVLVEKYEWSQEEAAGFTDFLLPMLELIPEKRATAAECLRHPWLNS
In data set [11] the target is SRPK1(ΔS). Briefly: Competition assay. As to conditions: removal of the SID. The data set is classed as biochemical.
Data set [12] has as its target T1, SRPK1. Briefly: Single turnover phosphorylation, SRPK1. It counts as biochemical.
The test system of data set [13] is SRPK1(ΔS). Description: Single turnover phosphorylation, SRPK1. It counts as biochemical.
Data set [14] deals with T1, SRPK1. The settings on record: SRPK1 complex with SRSF1; ref [15]; [18]; cited from earlier work.
The target of data set [15] is T1, SRPK1. The settings on record: cited from earlier work.
Where [16] appears, read: SRPK1 2 μM, SRSF1 100 nM, ^32P-ATP start, double exponential fit.
Where [17] appears, read: SRPK1 2 μM, SRSF1 100 nM, double exponential fit.
The mark [18] stands for this setting: wild-type kinase, single turnover.

Where two headings read alike, the source gives them in different places. Where a SMILES comes first, the peptide text is derived from it. The star is where a group is joined. 5FAM = O=C1OC2(c3ccc(O)cc3Oc3cc(O)ccc32)c2ccc(C(=O)*)cc21

T1 sequence (Q96SB4 whole entry, species assumed): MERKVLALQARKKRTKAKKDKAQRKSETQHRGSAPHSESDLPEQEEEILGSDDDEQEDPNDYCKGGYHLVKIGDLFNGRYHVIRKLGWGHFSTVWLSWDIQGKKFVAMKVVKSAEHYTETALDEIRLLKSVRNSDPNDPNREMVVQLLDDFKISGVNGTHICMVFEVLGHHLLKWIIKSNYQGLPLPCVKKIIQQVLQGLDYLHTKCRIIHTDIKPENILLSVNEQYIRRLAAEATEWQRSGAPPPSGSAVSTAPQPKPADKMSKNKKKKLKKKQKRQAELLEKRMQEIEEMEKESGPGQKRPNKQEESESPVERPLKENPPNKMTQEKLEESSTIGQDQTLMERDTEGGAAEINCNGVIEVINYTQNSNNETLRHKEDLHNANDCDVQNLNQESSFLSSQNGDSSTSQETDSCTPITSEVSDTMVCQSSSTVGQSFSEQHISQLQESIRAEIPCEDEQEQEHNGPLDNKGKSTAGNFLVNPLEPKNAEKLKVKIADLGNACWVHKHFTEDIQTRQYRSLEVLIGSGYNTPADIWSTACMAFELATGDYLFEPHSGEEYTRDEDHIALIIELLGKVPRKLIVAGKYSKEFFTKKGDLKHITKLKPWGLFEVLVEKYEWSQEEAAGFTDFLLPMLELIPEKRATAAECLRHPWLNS
Sequence of SRPK1 (SR-specific protein kinase 1), full-length wild type (Q96SB4 whole entry): as the sequence (Q96SB4 whole entry, species assumed) above
Sequence of SRPK1(ΔN), SRPK1 lacking the full-length N-terminus (Q96SB4 71-655, stated change not applied): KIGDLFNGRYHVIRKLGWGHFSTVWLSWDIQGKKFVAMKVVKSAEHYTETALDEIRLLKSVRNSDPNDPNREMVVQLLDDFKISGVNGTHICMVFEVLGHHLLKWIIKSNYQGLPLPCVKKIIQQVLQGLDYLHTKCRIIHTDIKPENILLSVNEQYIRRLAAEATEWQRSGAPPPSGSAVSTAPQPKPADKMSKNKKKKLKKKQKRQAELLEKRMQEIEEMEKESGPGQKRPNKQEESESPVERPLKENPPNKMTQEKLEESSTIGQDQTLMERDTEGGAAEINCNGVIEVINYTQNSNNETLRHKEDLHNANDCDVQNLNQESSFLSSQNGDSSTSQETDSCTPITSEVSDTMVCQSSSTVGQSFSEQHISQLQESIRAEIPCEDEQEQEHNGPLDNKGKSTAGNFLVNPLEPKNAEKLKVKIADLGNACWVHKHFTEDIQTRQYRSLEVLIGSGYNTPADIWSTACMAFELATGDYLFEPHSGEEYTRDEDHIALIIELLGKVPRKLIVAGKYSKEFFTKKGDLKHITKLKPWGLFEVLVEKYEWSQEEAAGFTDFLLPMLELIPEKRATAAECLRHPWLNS

`Nc1ncnc2c1ncn2[C@@H]1O[C@H](COP(=O)(O)OP(=O)(O)OP(=O)(O)O)[C@@H](O)[C@H]1O` [ATP, reference compound]: the Michaelis-Menten constant (Km) was determined as 5 ± 0.5 µM on SRPK1 [1] (read-out: Km,ATP (Km for ATP), substrate SRSF1, pH 7.4, 23° C); 9 ± 2 µM with SRPK1(ΔN) [2] (read-out: Km,ATP (Km for ATP), SRPK1(ΔN)); 28 ± 7 µM in the data set with SRPK1(ΔS) [3] (read-out: Km,ATP (Km for ATP), SRPK1(ΔS)). For the same molecule, the “increase of Km,ATP” value in the data set with SRPK1(ΔN) [2] (N-terminal deletion versus SRPK1) and in the data set with SRPK1(ΔS) [3] (SID deletion versus SRPK1) was 2-5 fold in each case.
On to `N=C(N)NCCC[C@H](NC(=O)c1ccc2c(c1)C(=O)OC21c2ccc(O)cc2Oc2cc(O)ccc21)C(=O)N[C@@H](CO)C(=O)N[C@@H](CCCNC(=N)N)C(=O)N[C@@H](CO)C(=O)N[C@@H](CCCNC(=N)N)C(=O)N[C@@H](CO)C(=O)N[C@@H](CCCNC(=N)N)C(=O)N[C@@H](CO)C(=O)N[C@@H](CCCNC(=N)N)C(=O)N[C@@H](CO)C(=O)N[C@@H](CCCNC(=N)N)C(=O)N[C@@H](CO)C(=O)N[C@@H](CCCNC(=N)N)C(=O)N[C@@H](CO)C(=O)N[C@@H](CCCNC(=N)N)C(=O)N[C@@H](CO)C(=O)O` [Fl-(RS)8] (5FAM-RSRSRSRSRSRSRSRS-OH; N-terminus and C-terminus assumed), for which, on SRPK1 [4], the fluorescence emission change entry is given as “increases in the fluorescence emission spectra”.
For `N=C(N)NCCC[C@H](NC(=O)c1ccc2c(c1)C(=O)OC21c2ccc(O)cc2Oc2cc(O)ccc21)C(=O)N[C@@H](CO)C(=O)N[C@@H](CCCNC(=N)N)C(=O)N[C@@H](CO)C(=O)N[C@@H](CCCNC(=N)N)C(=O)N[C@@H](CO)C(=O)N[C@@H](CCCNC(=N)N)C(=O)N[C@@H](CO)C(=O)N[C@@H](CCCNC(=N)N)C(=O)N[C@@H](CO)C(=O)N[C@@H](CCCNC(=N)N)C(=O)N[C@@H](CO)C(=O)N[C@@H](CCCNC(=N)N)C(=O)N[C@@H](CO)C(=O)N[C@@H](CCCNC(=N)N)C(=O)N[C@@H](CO)C(=O)N[C@@H](CCCNC(=N)N)C(=O)N[C@@H](CO)C(=O)N[C@@H](CCCNC(=N)N)C(=O)N[C@@H](CO)C(=O)N[C@@H](CCCNC(=N)N)C(=O)N[C@@H](CO)C(=O)N[C@@H](CCCNC(=N)N)C(=O)N[C@@H](CO)C(=O)N[C@@H](CCCNC(=N)N)C(=O)N[C@@H](CO)C(=O)N[C@@H](CCCNC(=N)N)C(=O)N[C@@H](CO)C(=O)N[C@@H](CCCNC(=N)N)C(=O)N[C@@H](CO)C(=O)N[C@@H](CCCNC(=N)N)C(=O)N[C@@H](CO)C(=O)O` [Fl-(RS)16] (5FAM-RSRSRSRSRSRSRSRSRSRSRSRSRSRSRSRS-OH; N-terminus and C-terminus assumed), the fluorescence emission change result at SRPK1 [4] is listed as “increases in the fluorescence emission spectra”. Moreover, the “affinity of 32-residue peptide compared to the 16-residue peptide” value at SRPK1 [4] (in all cases (SRPK1, SRPK1(ΔN), SRPK1(ΔS))) was “either equivalent or a 2-fold greater affinity”. Also, the “reduction of peptide binding affinity” value in the data set with SRPK1(ΔN) [5] is “about 15 fold”. Moreover, the “inhibition of SRSF1 phosphorylation” value against SRPK1 [6] is given as “competitively inhibits SRSF1 phosphorylation”.
Consider RS domain of SRSF1 (domain or fragment), for which the inhibition constant Ki in data set [7] stood at 150 nM; in data set [8] it was 830 nM; in [9], 140 nM.
In the case of “SRSF1: human alternative splicing factor or ASF/SF2; prototype SR protein, SRPK1 substrate”, the kcat with SRPK1 [1] (50 mM MOPS pH 7.4, 10 mM Mg^2+, 1 mg/mL BSA, ^32P-ATP, 23° C, Michaelis-Menten fit) turned out to be 0.5 ± 0.033 s⁻¹; in the data set with SRPK1(ΔN) [2] (SRPK1(ΔN), 50 mM MOPS pH 7.4, 10 mM Mg^2+, 1 mg/mL BSA, ^32P-ATP, 23° C, Michaelis-Menten fit), 0.108 ± 0.015 s⁻¹; with SRPK1(ΔS) [3] (SRPK1(ΔS), 50 mM MOPS pH 7.4, 10 mM Mg^2+, 1 mg/mL BSA, ^32P-ATP, 23° C, Michaelis-Menten fit), 0.0733 ± 0.0067 s⁻¹. Further, the Km with SRPK1 [1] (read-out: Km,SR (Km for SRSF1), substrate SRSF1, pH 7.4, 23° C) was 0.12 ± 0.02 µM; in the data set with SRPK1(ΔN) [2] (read-out: Km,SR (Km for SRSF1), SRPK1(ΔN)), 0.63 ± 0.07 µM; in the data set with SRPK1(ΔS) [3] (read-out: Km,SR (Km for SRSF1), SRPK1(ΔS)), 0.12 ± 0.02 µM. The “increase of Km,SR” value in the data set on SRPK1(ΔN) [2] (SRPK1(ΔN) versus SRPK1) was 3 fold. The “lowering of turnover (kcat)” value in the data set on SRPK1(ΔN) [2] (SRPK1(ΔN) versus SRPK1) and with SRPK1(ΔS) [3] (SRPK1(ΔS) versus SRPK1) was “about 5 fold” each time. The “enhancement of catalysis by N-terminus (kcat/Km,SR)” value with SRPK1(ΔN) [2] (SRPK1 versus SRPK1(ΔN)) was “about 20 fold”. Further, the “effect of insert (SID) on Km,SR” value with SRPK1(ΔS) [3] (SRPK1(ΔS) versus SRPK1) is given as “no effect”. Moreover, the “enhancement of catalysis by insert (kcat/Km,SR)” value with SRPK1(ΔS) [3] (SRPK1 versus SRPK1(ΔS)) is listed as “about 5 fold”. Besides, the “decrease of SR protein binding affinity (KI)” value in the data set on SRPK1(ΔN) [10] is 2-3 fold. Moreover, at SRPK1(ΔS) [11], the “effect of SID removal on KI / binding affinity” value is recorded as “no effect”. Moreover, the “rate constant, fast phase” value with SRPK1 [12] (setting [16]) turned out to be 6 min⁻¹. Further, in the data set with SRPK1 [12] (setting [16]), the “rate constant, slow phase” value came out at 0.2 min⁻¹. Further, in the data set with SRPK1 [12] (setting [17]), the “amplitude, fast phase” value is recorded as 12 sites. Moreover, the “amplitude, slow phase” value with SRPK1 [12] (setting [17]) is given as 3 sites. Further, the extent of phosphorylation result with SRPK1 [12] (SRPK1, single turnover) was “approx. 15 sites”; in the data set with SRPK1(ΔS) [13] it was “approx 13 sites”. Further, the “time to completion of fast phase” value with SRPK1 [12] (setting [18]) is 1 to 2 min. Moreover, the “time to completion of slower phase” value with SRPK1 [12] (setting [18]) fell in the range of 20 to 30 min. In addition, in the data set with SRPK1 [14], the Kd is 20 to 50 nM. For the same molecule, the “serines rapidly phosphorylated in RS1” value with SRPK1 [15] (SRSF1, SRPK1, strict C-to-N-terminal direction, ref [7], [10]) was 10-12 serines. In the data set with SRPK1 [15] (SRSF1, SRPK1, shown previously, ref none printed in this sentence), the “additional serines slowly modified in RS2” value is given as “about 3 serines”.

As usually defined, the Km is the substrate concentration at which the rate is half of its maximum. As usually defined, the Ki is the equilibrium dissociation constant of an inhibitor or competing ligand from its target. By kcat is commonly meant the maximal rate divided by the concentration of active sites. In general, Kd refers to a measure of binding affinity in units of concentration.

(Values after PMC3121894 (Journal of molecular biology, 2011).)
